Assay outcomes from PubChem BioAssay.
STAT1 inh: inhibitors of IFN-gamma induced STAT1 signaling; AID 920; actives 0.35% (n = 200,000); inhibition, % at 5.5 µM; NIH 3T3 STAT1-luciferase reporter, luminescence;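 active = inhibition above a set limit, the mean inhibition across all tested compounds plus 3 SD, cut at about 34% in these data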;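 note: 0% = IFN-gamma with DMSO and 100% = IFN-gamma with 300 µM nifuroxazide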
NF-kB neuron act: NF-kB expression increase, human neuronal cells; NF-kB reporter expression; hits give high values; fold change at 12.5 µM; actives 1.6% (n = 190,000); AID 1239; in the data active = fold change above about 3.3
STAT3 act-1: STAT3 signaling activation; U3A cells, IL-6 STAT3-luciferase reporter, luminescence; 100% = signal with IL-6 EC80 alone; activation (% of control), % at 5.6 µM; actives 0.91% (n = 190,000); AID 871;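 active = activation above the screen-wide mean of compound activation plus 3 SD, cut at about 130% in these data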;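 note: 0% = background luminescence of wells with medium and substrate only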
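System – human U3A cells carrying STAT3-luciferase construct · Probe or stimulus – Interleukin-6, 33 ng/mL · Schedule – compound 1 h, then IL-6 6 h at 37 °C · Signal – luminescence from STAT3-driven luciferase reporter · Evaluation – percent of IL-6-only median luminescence · Benchmarks – IL-6-only high control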
STAT3 inh: inhibitors of IL-6 induced STAT3 signaling. U3A cells, IL-6 STAT3-luciferase reporter, luminescence; host cell line lacks STAT1. inhibition, % at 5.5 µM. actives 0.89% (n = 190,000);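 active = inhibition above the mean inhibition across all screened compounds plus 3 SD, cut at about 44% in these data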;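 note: 0% = DMSO only wells and 100% = 100 µM nifuroxazide control wells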
STAT1 act-1: increases IFN-gamma driven STAT1 reporter signal. actives 2.6% (n = 200,000). activation (% of control), % at 5.5 µM. NIH 3T3 STAT1-luciferase reporter, luminescence; 100% = IFN-gamma alone, no compound;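 active = activation above the screen-wide mean activation plus 3 SD, cut at about 130% in these data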;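 note: raw ratio to IFN-gamma control signal so 100% means no change and 0% no light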
APP 5'UTR act: APP 5'UTR luciferase reporter activation; SH-SY5Y APP 5'UTR luciferase reporter, luminescence; zero percent = DMSO vehicle wells; activation, % at 2 µM; actives 1% (n = 190,000);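 active = activation above a set limit, based on mean plus 3 SD of controls, cut at about 140% in these data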
STAT3 act-2: confirmation of STAT3 signaling activators | shares compounds with STAT3 act-1 | U3A STAT3-luciferase reporter, IL-6 potentiation, luminescence; U3A cells lack STAT1; 100 means same as IL-6 alone | potentiation (% of control), % at 5.7 µM | actives 64% (n = 1,200) | AID 1267;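 active = percent activation of the STAT3 luciferase reporter above a set limit taken from the earlier primary screen, cut at about 130% in these data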;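 note: 0% = background signal of medium plus substrate and 100% = median of IL-6 with DMSO wells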
NFkB act 2: NF-kappaB activation in STAT3 activator counter-screen. shares compounds with STAT3 act-1. human cells, NF-kappaB reporter activation. activation (% of control), % at 5.7 µM. actives 11% (n = 1,200). AID 1309; in the data active = activation above about 120%;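 note: reporter induced by TNF-alpha stimulation; 100% = median of stimulated DMSO wells and 0% = no signal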
STAT1 act-2: STAT1 activation in STAT3 activator counter-screen. shares compounds with STAT3 act-1. NIH 3T3 STAT1-luciferase reporter, IFN-gamma, luminescence. activation (% of control), % at 5.7 µM. actives 13% (n = 1,200). AID 1318;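 active = activation above the solvent-only control well mean plus 3 SD, set per screening run, cut at about 120% in these data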;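 note: 100% = IFN-gamma with DMSO median signal so 100% means no change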
Numbers without * were called inactive; . = no result shown. Shown are actives, neighbours in structure and some others; about 5.1% of the full set was active somewhere.

SMILES	STAT1 inh	NF-kB neuron act	STAT3 act-1	STAT3 inh	STAT1 act-1	APP 5'UTR act	STAT3 act-2	NFkB act 2	STAT1 act-2
O=C(N/N=C\c1ccccc1)c1ccccc1-n1cccc1	-1	1	114	-15	100	-1	.	.	.
c1ccc2c(c1)CCCN2Cc1nnc2n1CCCCC2	-3	1.4	140*	-45	103	23	120	100	98
O=C(CCn1c(=S)[nH]c2cc3c(cc2c1=O)OCO3)N1CCN(C2CCCCC2)CC1	0	.	99	6	100	8	.	.	.
O=[N+]([O-])c1ccc(Cl)c(/C=N/N2CCN(c3ccccc3)CC2)c1	0	1.4	145*	-40	100	-6	135*	100	100
CSc1ccccc1NC(=O)C1CC(c2ccccc2O)=NO1 (centres undefined)	-4	0.93	137*	-42	104	20	115	111	99
Cc1ncoc1C(=O)N1CCc2c([nH]c3ccccc23)C1C1CCCCC1 (centres undefined)	-13	1.6	140*	-29	111	34	128	106	110
C/C(N)=C(/C#N)C(=O)CSc1nnc(COc2ccccc2Cl)o1	2	1.1	139*	-39	99	-6	134*	118	106
CC(=O)c1ccc(N2C(=O)[C@@H]3C(CCC(N)=O)NC4(C(=O)Nc5c4ccc(Cl)c5C)[C@@H]3C2=O)cc1 (some centres undefined)	16	0.96	137*	-38	86	0	128	102	91
O=C(Nc1ccccn1)c1ccc2ccccc2n1	-12	5.9*	147*	-50	111	141*	180*	128*	164*
CN1CCN(CCCNC(=O)c2cc3c(-c4ccc(Cl)cc4)nn(C)c3s2)CC1	12	1.1	173*	-76	89	-8	149*	106	93
CN(C)c1ccc(P(=O)(Nc2ccc([N+](=O)[O-])cc2)N2CCOCC2)c(NC(=O)c2cccs2)c1 (centres undefined)	-5	0.8	140*	-54	105	-4	149*	101	104
O=C(/C(C=Nc1cccc(C(F)(F)F)c1)=C(/O)c1ccco1)C(F)(F)F	-9	1.6	106	-9	108	25	.	.	.
Cc1nc2ccccc2n1CC(=O)OCC(=O)NCCc1ccccc1	-5	1.1	100	6	105	10	.	.	.
NC(=O)c1ccsc1NC(=O)c1cccs1	-26	.	93	14	124	15	.	.	.
COC(=O)c1nc2n(n1)C(c1cc(OC)ccc1OC)C(C(=O)OC1CCCCC1)=C(C)N2 (centres undefined)	4	0.7	104	1	96	-11	.	.	.
COc1ccccc1/C=C/CN1CCCC(CCC(=O)NCc2ccccc2F)C1 (centres undefined)	-1	0.93	111	-8	100	-3	.	.	.
O=C/C(=C\Nc1ccccn1)c1nc2ccccc2o1	1	0.81	158*	-66	99	12	144*	114	100
CSc1ccc(CNc2ccccc2)cc1	-13	1.4	109	0	112	13	.	.	.
N/C(=N\OC(=O)CCCOc1ccc(Cl)cc1Cl)c1ccncc1	-7	1.1	97	8	104	-1	.	.	.
O=Cc1ccc2cccnc2n1	-7	0.88	148*	-49	106	-1	146*	106	103
COc1nc2c(C)cccc2cc1-c1noc(-c2ccco2)n1	9	1.2	163*	-70	91	7	144*	109	99
Oc1ccc2ccccc2c1CNc1cnc2ccccc2c1	3	1.1	146*	-58	97	.	133*	99	104
CCCC(=O)Nc1nc(C)c(-c2csc(Nc3ccc(Cl)cc3)n2)s1	12	0.85	177*	-97	90	-4	162*	101	97
COc1cccc2cc(C(N)=O)oc12	-14	1.2	100	11	111	-32	.	.	.
O=S(=O)(N/N=C\c1ccc2c(c1)OCO2)c1ccc(Cl)cc1	-8	1.2	99	9	107	9	.	.	.
SMILES	STAT1 inh	NF-kB neuron act	STAT3 act-1	STAT3 inh	STAT1 act-1	APP 5'UTR act	STAT3 act-2	NFkB act 2	STAT1 act-2
CC(Oc1ccc(F)cc1)C(=O)Nc1ccc2ccccc2c1 (centres undefined)	-6	1.3	139*	-37	106	.	136*	103	109
c1ccc2sc(Sc3ncnc4sccc34)nc2c1	-11	1.8	151*	-61	110	0	159*	97	102
O=[N+]([O-])c1cc(-c2ccc(C(=S)N3CCOCC3)o2)ccc1Cl	6	1.8	110	1	94	16	.	.	.
CN1CCc2c(sc3ncn4nc(-c5ccccc5O)nc4c23)C1	-6	1.2	182*	-98	106	-9	164*	107	101
Cc1ccc(C)n1NC(=O)c1ccccc1O	1	1.2	153*	-55	99	2	151*	105	97
Cc1cccc(NC(=O)c2ccc([N+](=O)[O-])cc2Cl)n1	0	1.1	101	0	100	2	.	.	.
CC(C)C[C@H](N)c1nnc(S(=O)(=O)Cc2ccc(F)cc2)o1	27	1.3	106	0	76	-15	.	.	.
Cc1nc(/N=C(\N)Nc2ccccc2)nc2ccccc12	-6	1.1	165*	-67	106	34	157*	106	108
CNC(=O)Nc1ccc(Cl)cc1	0	1.3	100	4	100	-14	.	.	.
COc1ccc(C(=O)Cc2cc(OC)c(OC)cc2[N+](=O)[O-])c(OC)c1	-11	1	109	-6	110	4	.	.	.
Cc1ccc(S(=O)(=O)N(CC(O)CN2C(=O)NC(C)(C)C2=O)c2ccccc2)cc1 (centres undefined)	2	1.1	187*	-105	98	11	96	109	101
O=C(N/N=C/c1cccnc1)C1CC1(c1ccccc1)c1ccccc1 (centres undefined)	4	0.98	92	19	94	8	.	.	.
Cc1cc(C)nc(/N=C(\N)Nc2ccc(OCc3ccccc3)cc2)n1	4	0.79	81	26	95	-6	.	.	.
